Measured values published in ChEMBL document CHEMBL1649151, “Urinary bactericidal activity of Doripenem versus that of levofloxacin in patients with complicated urinary tract infections or pyelonephritis” (Antimicrob Agents Chemother, 2009).
Converted amounts (≈) assume the structure as drawn.

How the values were obtained:
[1] = system: Staphylococcus haemolyticus; assay: Antimicrobial activity against Staphylococcus haemolyticus 1949819 B-M isolated from patient with pyelonephritis by Etest; type: functional
Escherichia coli [2] = assay: Antimicrobial activity against Escherichia coli 1821385 B-C isolated from patient with pyelonephritis by Etest; type: functional
Escherichia coli [3] = assay: Antimicrobial activity against Escherichia coli 1949825 B-K isolated from patient with pyelonephritis assessed as >3-log reduction in urinary bacterial titer after 24 hrs; type: functional, Urine
Outline: (§1)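 Patient urine was collected on day 3 of i.v. therapy (steady state) over 4-h intervals after infusion start, stored at –80°C, and sterile filtered. It was twofold serially diluted (1:0 to 1:131,072) in the patient's own pre-dose drug-free urine, inoculated to 1.0 x 10^6–9.5 x 10^6 CFU/ml, and incubated for 18 h at 37°C. Subcultures were grown on blood agar for 24 h. The UBT is the reciprocal of the highest dilution giving >99.9% kill.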

Escherichia coli [4] = assay: Antimicrobial activity against Escherichia coli 1780063 B-A isolated from patient with pyelonephritis assessed as >3-log reduction in urinary bacterial titer after 24 hrs; type: functional, Urine
Outline: (§2)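 Urine was collected before dosing and on day 3 of i.v. therapy (steady state), in 4-h intervals from infusion start (0–4 to 20–24 h), stored at −80°C and sterile filtered. It was serially diluted twofold (1:0 to 1:131,072) in the patient's drug-free pre-dose urine. Microdilution used an inoculum of 1.0 x 10^6–9.5 x 10^6 CFU/ml, incubated 18 h at 37°C, then subcultured 24 h on blood agar. The endpoint was >99.9% kill, reported as reciprocal titer.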

Enterococcus faecalis [5] = assay: Antimicrobial activity against Enterococcus faecalis 2215770 B-T isolated from patient with pyelonephritis assessed as >3-log reduction in urinary bacterial titer after 12 hrs; type: functional, Urine; outline: as §2
[6] = system: Staphylococcus haemolyticus; assay: Antimicrobial activity against Staphylococcus haemolyticus 1949819 B-M isolated from patient with pyelonephritis assessed as >3-log reduction in urinary bacterial titer after 12 hrs; type: functional, Urine
Escherichia coli [7] = assay: Antimicrobial activity against Escherichia coli 1821385 B-C isolated from patient with pyelonephritis assessed as >3-log reduction in urinary bacterial titer after 24 hrs; type: functional, Urine
Outline: (§3)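 Urine was collected on day 3 of i.v. therapy (steady state) over 4-h intervals from infusion start (0–4 to 20–24 h), stored at –80°C and sterile filtered. It was serially diluted twofold (1:0 up to 1:131,072) in the patient's own pre-dose drug-free urine. Microdilution used a final inoculum of 1.0 x 10^6 to 9.5 x 10^6 CFU/ml, incubated 18 h at 37°C in air. 10 µl was subcultured onto 5% blood Columbia agar for 24 h at 37°C. The bactericidal endpoint was >99.9% (>3-log) kill, reported as a reciprocal titer.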

Staphylococcus aureus [8] = assay: Antimicrobial activity against Staphylococcus aureus 1889640 A-Z isolated from patient with pyelonephritis assessed as >3-log reduction in urinary bacterial titer after 16 hrs; type: functional, Urine
Pseudomonas aeruginosa = assay: Antimicrobial activity against Pseudomonas aeruginosa 2062713 B-Q isolated from patient with pyelonephritis assessed as >3-log reduction in urinary bacterial titer after 8 hrs; type: functional, Urine
Enterococcus faecalis [9] = assay: Antimicrobial activity against Enterococcus faecalis 2215767-10 B-S isolated from patient with pyelonephritis assessed as >3-log reduction in urinary bacterial titer after 20 hrs; type: functional, Urine; outline: as §2
Escherichia coli [10] = assay: Antimicrobial activity against Escherichia coli 1780064 A-X isolated from patient with pyelonephritis assessed as >3-log reduction in urinary bacterial titer after 20 hrs; type: functional, Urine; outline: as §3
Escherichia coli [11] = assay: Antimicrobial activity against Escherichia coli 2062716 B-R isolated from patient with pyelonephritis assessed as >3-log reduction in urinary bacterial titer after 20 hrs; type: functional, Urine; outline: as §1
[12] = system: Staphylococcus epidermidis; assay: Antimicrobial activity against Staphylococcus epidermidis 2297262-9 B-V isolated from patient with pyelonephritis assessed as >3-log reduction in urinary bacterial titer after 16 hrs; type: functional, Urine
Staphylococcus aureus [13] = assay: Antimicrobial activity against Staphylococcus aureus 1889640 A-Z isolated from patient with pyelonephritis assessed as >3-log reduction in urinary bacterial titer after 24 hrs; type: functional, Urine
Escherichia coli [14] = assay: Antimicrobial activity against Escherichia coli 1655646 A-Y isolated from patient with pyelonephritis assessed as >3-log reduction in urinary bacterial titer after 24 hrs; type: functional, Urine; outline: as §2
Enterococcus faecalis [15] = assay: Antimicrobial activity against Enterococcus faecalis 2297262-10 B-V isolated from patient with pyelonephritis assessed as >3-log reduction in urinary bacterial titer after 16 hrs; type: functional, Urine; outline: as §2
Enterococcus faecalis [16] = assay: Antimicrobial activity against Enterococcus faecalis 2297262-10 B-V isolated from patient with pyelonephritis assessed as >3-log reduction in urinary bacterial titer after 12 hrs; type: functional, Urine; outline: as §2

Row | SMILES | MIC [1] | MIC (Escherichia coli [2]) | urinary bactericidal titer (Escherichia coli [3]) | urinary bactericidal titer (Escherichia coli [4]) | urinary bactericidal titer (Enterococcus faecalis [5]) | urinary bactericidal titer [6] | urinary bactericidal titer (Escherichia coli [7]) | urinary bactericidal titer (Staphylococcus aureus [8]) | urinary bactericidal titer (Pseudomonas aeruginosa) | Time (Enterococcus faecalis [9]) | urinary bactericidal titer (Escherichia coli [10]) | urinary bactericidal titer (Escherichia coli [11]) | urinary bactericidal titer [12] | urinary bactericidal titer (Staphylococcus aureus [13]) | urinary bactericidal titer (Escherichia coli [14]) | urinary bactericidal titer (Enterococcus faecalis [15]) | urinary bactericidal titer (Enterococcus faecalis [16])
1 | C[C@@H](O)[C@H]1C(=O)N2C(C(=O)O)=C(S[C@@H]3CN[C@H](CNS(N)(=O)=O)C3)[C@H](C)[C@H]12 [DORIPENEM] | 1 µg/mL (≈ 2.38 µM) | 0.03 µg/mL (≈ 0.0713 µM) | 256 reciprocal titer | 1024 reciprocal titer | 1024 reciprocal titer | 1024 reciprocal titer | 256 reciprocal titer | – | – | – | – | – | – | – | – | – | –
2 | C[C@H]1COc2c(N3CCN(C)CC3)c(F)cc3c(=O)c(C(=O)O)cn1c23.C[C@H]1COc2c(N3CCN(C)CC3)c(F)cc3c(=O)c(C(=O)O)cn1c23.O [LEVOFLOXACIN] | – | – | – | – | – | – | – | 128 reciprocal titer | 4 reciprocal titer | 0 h | 256 reciprocal titer | 128 reciprocal titer | 2 reciprocal titer | 64 reciprocal titer | 256 reciprocal titer | 0 reciprocal titer | 0 reciprocal titer
